# Measured values as given in ChEMBL document CHEMBL1124248, “Preparation and antischistosomal and antitumor activity of hycanthone and some of its congeners. Evidence for the mode of action of hycanthone” (1988).
# What was measured:
# [1] = test system: HeLa; assay: Incorporation of 2*10e-5 M [3H]uridine in HeLa cells in presence of HNMC measured as TCA precipitable radioactivity compared with non treated controls; assay type: functional, cell-based; settings: Homo sapiens
# Method in brief: (§1)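 HeLa cells (10^6 per duplicate tube) were incubated 1 h with drug. [3H]uridine was then added and incubation continued 1 h with drug present. Cells were washed with cold saline and precipitated with 10% TCA. Precipitates were collected on glass filters, TCA-washed and counted. Values are % TCA-precipitable radioactivity versus untreated controls.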
# [2] = test system: Nucleic Acid; assay: In vitro binding of [3H]HNMC to calf thymus DNA was measured after 2 days; assay type: nucleic-acid assay; settings: Bos taurus
# Method in brief: (§2)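 0.02 µCi of 3H-labelled drug was added to 50 µg calf thymus DNA in 20 µL of 0.1 M citrate-phosphate buffer, pH 7. Incubated 1.5 h at 37 °C in the dark, diluted to 0.1 mL saline and dialyzed against saline at 4 °C for up to 4 days. Duplicate 10 µL samples taken from inside the bags at intervals were counted directly, or after TCA precipitation.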
# [3] = test system: Mus musculus; assay: In vivo antitumor activity against p-388 lymphocytic leukemia in mice at 3.13 mg/kg; assay type: functional
# Method in brief: (§3)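 Murine P388 lymphocytic leukemia model tested by the National Cancer Institute. Compound given once daily for 9 days; activity expressed as T/C.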
# [4] = test system: Nucleic Acid; assay: In vitro binding of [3H]HNMC to calf thymus DNA after precipitation with alcohol and TCA was measured after 2 hours; assay type: nucleic-acid assay; settings: Bos taurus; method in brief: as §2
# [5] = test system: Nucleic Acid; assay: In vitro binding of [3H]HNMC to calf thymus DNA after precipitation with alcohol and TCA was measured after 4 day; assay type: nucleic-acid assay; settings: Bos taurus; method in brief: as §2
# [6] = test system: Nucleic Acid; assay: In vitro binding of [3H]HNMC to calf thymus DNA after precipitation with alcohol and TCA was measured after 1 day; assay type: nucleic-acid assay; settings: Bos taurus; method in brief: as §2
# [7] = test system: HeLa; assay: Incorporation of 2*10e-5 M [3H]uridine in HeLa cells in absence of HNMC measured as TCA precipitable radioactivity compared with non treated controls; assay type: functional, cell-based; settings: Homo sapiens
# Method in brief: (§4)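 HeLa cells (10^6 per duplicate tube) were exposed to drug for 1 h, washed three times with medium, then held 2 h in drug-free medium. [3H]uridine was added for 1 h. Cells were precipitated with 10% TCA, and precipitates were filter-collected and counted. Values are % TCA-precipitable radioactivity versus untreated controls.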
# [8] = test system: HeLa; assay: Incorporation of 2*10e-6 M [3H]uridine in HeLa cells in absence of HNMC measured as TCA precipitable radioactivity compared with non treated controls; assay type: functional, cell-based; settings: Homo sapiens; method in brief: as §4
# [9] = test system: Nucleic Acid; assay: In vitro binding of [3H]HNMC to calf thymus DNA was measured after 1 day; assay type: nucleic-acid assay; settings: Bos taurus; method in brief: as §2
# [10] = test system: Schistosoma mansoni; assay: Incorporation of 1.2 M *10e6 [3H]uridine in hycanthone(HC) resistant Schistosoma mansoni; assay type: functional
# Method in brief: (§5)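 Adult HC-resistant S. mansoni were treated in vitro, and [3H]uridine incorporation by the worms was measured. Values are % of control. Concentrations are given in M × 10^6.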
# [11] = test system: Mus musculus; assay: In vivo antitumor activity against p-388 lymphocytic leukemia in mice at 6.25 mg/kg; assay type: functional; method in brief: as §3
# [12] = test system: Schistosoma mansoni; assay: Incorporation of 1.2 M*10e6 [3H]uridine in hycanthone(HC) sensitive Schistosoma mansoni; assay type: functional
# [13] = (§6) Total radioactivity of [3H]HNMC was evaluated after 1 day; assay type: functional
# Method in brief: (§7)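 3H-labelled drug (0.02 µCi) was mixed with 50 µg calf thymus DNA in 0.1 M citrate-phosphate buffer, pH 7, and incubated in the dark for 1.5 h at 37 °C. The mix was diluted in saline and dialysed against saline at 4 °C. Duplicate samples drawn from inside the bags at intervals up to 4 days were counted directly.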
# [14] = test system: Schistosoma mansoni; assay: Incorporation of 6M *10e6 [3H]uridine in hycanthone(HC) resistant Schistosoma mansoni; assay type: functional; method in brief: as §5
# [15] = Total radioactivity of [3H]HNMC was evaluated after 2 hr; assay type: functional; method in brief: as §7
# [16] = test system: Mus musculus; assay: In vivo antitumor activity against p-388 lymphocytic leukemia in mice at 12.5 mg/kg; Toxic; assay type: functional, organism-based; design: dose 12.5 mg/kg; method in brief: as §3
# [17] = test system: Nucleic Acid; assay: In vitro binding of [3H]HNMC to calf thymus DNA was measured after 3 days; assay type: nucleic-acid assay; settings: Bos taurus; method in brief: as §2
# [18] = (§8) Total radioactivity of [3H]HNMC was evaluated after 3 days; assay type: functional; method in brief: as §7
# [19] = test system: HeLa; assay: Incorporation of 10e-5 M [3H]uridine in HeLa cells in presence of HNMC measured as TCA precipitable radioactivity compared with non treated controls; assay type: functional, cell-based; settings: Homo sapiens; method in brief: as §1
# [20] = Total radioactivity of [3H]HNMC was evaluated after 2 hours; assay type: functional; method in brief: as §7
# [21] = test system: Nucleic Acid; assay: In vitro binding of [3H]HNMC to calf thymus DNA after precipitation with alcohol and TCA was measured after 2 day; assay type: nucleic-acid assay; settings: Bos taurus; method in brief: as §2
# [22] = test system: Schistosoma mansoni; assay: Day 50% survival of worms in culture of HC resistant Schistosoma mansoni; assay type: functional
# Method in brief: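 Adult HC-resistant S. mansoni were exposed in vitro and kept in culture. The value is the day by which 50% of worms were dead. Cultures were ended at different times in different experiments. Concentrations are given in M × 10^6.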
# [23] = as §6; assay type: functional; method in brief: as §7; remark: listed apart in the source
# [24] = test system: HeLa; assay: Binding of 1x 10e-5 M [3H]HNMC to HeLa DNA; assay type: functional, Homo sapiens
# Method in brief: (§9)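 HeLa cells exposed 1 h to [3H]-labelled drug, washed three times with saline, then held 30 min at 37 °C in drug-free medium. After a 2 h digestion at 37 °C, crude DNA was ethanol-precipitated, purified on a CsCl density gradient, dialyzed and reprecipitated. DNA was quantified by A260. An aliquot was treated with DNase, and DNase-sensitive radioactivity was expressed as drug molecules per base pair.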
# [25] = test system: Nucleic Acid; assay: In vitro binding of [3H]HNMC to calf thymus DNA was measured after 2 hours; assay type: nucleic-acid assay; settings: Bos taurus; method in brief: as §2
# [26] = test system: Schistosoma mansoni; assay: Incorporation of 6M *10e6 [3H]-uridine in hycanthone(HC) sensitive Schistosoma mansoni; assay type: functional
# [27] = test system: Nucleic Acid; assay: In vitro binding of [3H]HNMC to calf thymus DNA after precipitation with alcohol and TCA was measured after 3 days; assay type: nucleic-acid assay; settings: Bos taurus; method in brief: as §2
# [28] = as §8; assay type: functional; method in brief: as §7; remark: listed apart in the source
# [29] = test system: HeLa; assay: Incorporation of 2*10e-6 M [3H]uridine in HeLa cells in presence of HNMC measured as TCA precipitable radioactivity compared with non treated controls; assay type: functional, cell-based; settings: Homo sapiens; method in brief: as §1
# [30] = test system: Nucleic Acid; assay: In vitro binding of [3H]HNMC to calf thymus DNA after precipitation with alcohol and TCA was measured; assay type: nucleic-acid assay; settings: Bos taurus; method in brief: as §2
# [31] = test system: Nucleic Acid; assay: In vitro binding of [3H]HNMC to calf thymus DNA was measured after 4 day; assay type: nucleic-acid assay; settings: Bos taurus; method in brief: as §2
# [32] = test system: HeLa; assay: Incorporation of 10e-5 M [3H]uridine in HeLa cells in absence of HNMC measured as TCA precipitable radioactivity compared with non treated controls; assay type: functional, cell-based; settings: Homo sapiens; method in brief: as §4
# [33] = test system: Nucleic Acid; assay: In vitro binding of [3H]HNMC to calf thymus DNA; assay type: nucleic-acid assay; settings: Bos taurus; method in brief: as §2
# [34] = test system: HeLa; assay: Binding of 1x 10e-4 M [3H]HNMC to HeLa DNA; assay type: functional, Homo sapiens; method in brief: as §9
# [35] = test system: Schistosoma mansoni; assay: Day 50% survival of worms in culture of HC sensitive Schistosoma mansoni; assay type: functional
# [36] = test system: HeLa; assay: Binding of 5x 10e-4 M [3H]HNMC to HeLa DNA; assay type: functional, Homo sapiens; method in brief: as §9
# [37] = test system: Mus musculus; assay: In vivo antitumor activity against p-388 lymphocytic leukemia in mice at 25 mg/kg; assay type: functional; method in brief: as §3
# [38] = test system: Schistosoma mansoni; assay: Incorporation of 1.1 M *10e6 [3H]uridine in hycanthone(HC) resistant Schistosoma mansoni; assay type: functional; method in brief: as §5
# [39] = test system: Schistosoma mansoni; assay: Incorporation of 5.5M*10e6 [3H]uridine in hycanthone(HC) sensitive Schistosoma mansoni; assay type: functional
# [40] = test system: Mus musculus; assay: In vivo antitumor activity against p-388 lymphocytic leukemia in mice at 3.12 mg/kg; assay type: functional; method in brief: as §3
# [41] = test system: Mus musculus; assay: In vivo antitumor activity against p-388 lymphocytic leukemia in mice at 12.5 mg/kg; assay type: functional; method in brief: as §3
# [42] = test system: Schistosoma mansoni; assay: Incorporation of 1.1 M *10e6 [3H]uridine in hycanthone(HC) sensitive Schistosoma mansoni; assay type: functional
# [43] = test system: Schistosoma mansoni; assay: Incorporation of 5.5 M*10e6 [3H]uridine in hycanthone(HC) resistant Schistosoma mansoni; assay type: functional; method in brief: as §5
# [44] = test system: Mus musculus; assay: In vivo antitumor activity against p-388 lymphocytic leukemia in mice at 1.5 mg/kg; assay type: functional; method in brief: as §3
smiles,measurement,setting,value
CCN(CC)CCNc1ccc(COC(=O)NC)c2sc3ccccc3c(=O)c12,Radioactivity,[1],6%
same,Radioactivity,[2],14800 c.p.m.
same,T/C,[3],132%
same,Radioactivity,[4],12300 c.p.m.
same,Radioactivity,[5],5100 c.p.m.
same,Radioactivity,[6],9500 c.p.m.
same,Radioactivity,[7],2%
same,Radioactivity,[8],24%
same,Radioactivity,[9],15000 c.p.m.
same,Control,[10],39%
same,T/C,[11],166%
same,Control,[12],21%
same,Radioactivity,[13],1750 c.p.m.
same,Control,[14],11%
same,Radioactivity,[15],27500 c.p.m.
same,T/C,[16],Toxic
same,Radioactivity,[17],16000 c.p.m.
same,Radioactivity,[18],100 c.p.m.
same,Radioactivity,[19],11%
same,Radioactivity,[20],27500 c.p.m.
same,Radioactivity,[21],8000 c.p.m.
same,Effect,[22],8 days
same,Radioactivity,[23],150 c.p.m.
same,Drug mol/base pair,[24],8.4e-05
same,Radioactivity,[25],52000 c.p.m.
same,Control,[26],3%
same,Radioactivity,[27],6900 c.p.m.
same,Radioactivity,[28],1350 c.p.m.
same,Radioactivity,[29],57%
same,Radioactivity,[30],11500 c.p.m.
same,Radioactivity,[31],15000 c.p.m.
same,Radioactivity,[32],4%
same,Radioactivity,[33],134000 c.p.m.
same,Drug mol/base pair,[34],0.00105
same,Effect,[35],9 days
same,Drug mol/base pair,[36],0.000203
CCCCNC(=O)OCc1ccc(NCCN(CC)CC)c2c(=O)c3ccccc3sc12,T/C,[37],129%
same,Control,[38],100%
same,T/C,[11],135%
same,Control,[39],31%
same,T/C,[40],119%
same,T/C,[41],104%
same,Control,[42],34%
same,Control,[43],100%
same,Effect,[35],>12 days
CNC(=O)OCc1ccc(NCCN(C)C)c2c(=O)c3cc(O)ccc3sc12,T/C,[11],127
same,T/C,[40],130
same,T/C,[41],112
same,T/C,[44],134
